Measured values collected from several papers.
Compare with care: the assays were run in different laboratories.
Target: MAP kinase-interacting serine/threonine-protein kinase 1 (MKNK1, Homo sapiens, UniProt Q9BUB5)

COc1cc2ncnc(Nc3ccc(Oc4ccccc4)cc3C)c2cc1OC
inhibition (enzyme activity; inhibitor; 1 µM): 2%

CC[C@H](CO)Nc1nc(NCc2ccccc2)c2ncn(C(C)C)c2n1
remaining signal (cell-free assay; 0.5 µM): 96.4%

O=C(Nc1cnn(-c2csc(C(=O)NC3COC3)c2)c1)Nc1ccccc1Cl
remaining activity (enzyme activity; inhibitor; 5 µM): 94.3%

N#CCCc1ccc2c(c1)-c1[nH]c3ccc([N+](=O)[O-])cc3c1CC(=O)N2
remaining signal (cell-free assay; 0.5 µM): 66.7%

Nc1nc(NC2CCCCC2)sc1C(=O)c1ccccc1
remaining activity (enzyme activity; inhibitor; 10 µM): 105%

Cn1nc(C(=O)NCc2ccc(C(=O)O)cc2)cc1-c1ccc2[nH]ccc2c1
remaining binding (cell-free assay; competition with immobilised ligand; 0.1 µM): 100%

O=C1Nc2ccc(Cl)cc2C1=Cc1cc(Cl)c(O)c(Cl)c1
remaining signal (cell-free assay; 0.5 µM): 103%

COc1ccc2c(c1)O[C@H](c1ccc(OC)c(OC)c1)C[C@@H]2NC(=O)C1(c2ccc3c(c2)OC(F)(F)O3)CC1
remaining binding (cell-free assay; competition with immobilised ligand; 1 µM): 81%

O=C(CSc1nc2nccnc2c(=O)n1CCc1ccccc1)Nc1nccs1
inhibition (enzyme activity; inhibitor; 10 µM): 1%

CNCc1ccccc1-c1csc([C@H](C)Nc2nc(C)nc3cc(OC)c(OC)cc23)c1
remaining binding (cell-free assay; competition with immobilised ligand; 1 µM): 91%

CC(C)(C)C(=O)c1sc(NC2CCCCC2)nc1N
remaining activity (enzyme activity; inhibitor; 10 µM): 105%

FC(F)(F)Oc1cccc(-c2cnc3ccc(-c4ccncc4)nn23)c1
activity vs control (enzyme activity; inhibitor; radiometric; 1 µM): 75%

Cc1nc(C2CCN(C(=O)c3ccc(OC(F)(F)F)cc3N)CC2)c2ncc(N3CCN(C)CC3)cc2n1
remaining binding (cell-free assay; competition with immobilised ligand; 1 µM): 100%

Oc1cccc(-c2nc(N3CCOCC3)c3oc4ncccc4c3n2)c1
remaining activity (enzyme activity; inhibitor; 10 µM): 97%

Cc1sc(C(=O)NC2COC2)cc1-n1cc(NC(=O)Nc2c(F)cccc2Cl)cn1
remaining activity (enzyme activity; inhibitor; 10 µM): 94.2%

CN(C)c1ncnc(-c2ccc3nc(Nc4cc(CN5CCN(C(=O)CC(F)(F)F)CC5)ccn4)[nH]c3c2)c1Cl
remaining binding (cell-free assay; competition with immobilised ligand; 1 µM): 62%

CC/C(=N\NC(=O)NCc1cccc(O)c1)c1ccc(O)c(C)c1O
inhibition (enzyme activity; inhibitor; 0.1 µM): 0.4%

COc1cc(Nc2cnc(C#N)c(O[C@H](C)CN(C)C)n2)ncc1-c1cnn(C)c1
remaining activity (enzyme activity; inhibitor; radiometric; 10 µM): 90%

CC(C)(C)c1nc(-c2cccc(NS(=O)(=O)c3c(F)cccc3F)c2F)c(-c2ccnc(N)n2)s1
remaining activity (enzyme activity; inhibitor; radiometric; 1 µM): 128%

Nc1ncnc2occ(-c3ccc(NC(=O)Nc4cc(C(F)(F)F)ccc4F)cc3)c12
remaining signal (cell-free assay; inhibitor; 20 µM): 0%

Nc1ncnc2n[nH]c(Nc3ccc(F)cc3)c12
remaining signal (cell-free assay; 0.5 µM): 75.2%

O=C(Nc1ccc(Oc2ccc(F)cc2)cc1)N1CCc2ncccc2[C@H]1c1ccc(F)cc1
remaining binding (cell-free assay; competition with immobilised ligand; 1 µM): 95%
